In ChEMBL document CHEMBL2390903, “Anti-tubercular agents. Part 7: a new class of diarylpyrrole-oxazolidinone conjugates as antimycobacterial agents” (Eur J Med Chem, 2013):
≈ marks a conversion by molar mass, not a printed value.

Test system: Mycobacterium tuberculosis
Assay: Antitubercular activity against rifampicin-resistant Mycobacterium tuberculosis assessed as growth inhibition after 2 to 3 weeks by broth microdilution method
Type: functional
Procedure, shortened: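 Primary screen of all compounds against H37Rv at a single concentration in triplicate by microplate dilution. Actives then went to MIC determination by broth microdilution against H37Rv, rifampicin-resistant and XDR-1 isolates. Plates incubated 2–3 weeks at 37 °C in a CO2 incubator. MIC read visually as absence of growth turbidity. Rifampicin and linezolid served as reference drugs.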

| SMILES | MIC [µg/mL] |
| --- | --- |
| CC(=O)NC[C@H]1CN(c2ccc(N3CCN(Cc4cc(-c5cccc(Cl)c5)n(-c5ccccc5F)c4C)CC3)c(F)c2)C(=O)O1 | 8 (≈ 12.6 µM) |
| CC(=O)NC[C@H]1CN(c2ccc(N3CCN(Cc4cc(-c5ccc(C(C)C)cc5)n(-c5ccc(F)cc5F)c4C)CC3)c(F)c2)C(=O)O1 | 4 (≈ 6.06 µM) |
| Cc1ccccc1-c1cc(CN2CCN(c3ccc(N4C[C@H](Cn5cc(-c6cncn6C)nn5)OC4=O)cc3F)CC2)c(C)n1-c1ccc(F)cc1 | 4 (≈ 5.68 µM) |
| Cc1c(CN2CCN(c3ccc(N4C[C@H](Cn5cc(-c6ccccc6)nn5)OC4=O)cc3F)CC2)cc(-c2cccc(Cl)c2)n1-c1ccccc1F | > 16 |
| Cc1c(CN2CCN(c3ccc(N4C[C@H](Cn5cc(-c6ccccc6)nn5)OC4=O)cc3F)CC2)cc(-c2ccc(Cl)c(F)c2)n1-c1ccc(OC(F)(F)F)cc1 | > 16 |
| Cc1ccc(-c2cc(CN3CCN(c4ccc(N5C[C@H](Cn6cc(-c7ccccc7)nn6)OC5=O)cc4F)CC3)c(C)n2-c2ccc(Cl)c(Cl)c2)cc1 | > 16 |
| Cc1c(CN2CCN(c3ccc(N4C[C@H](Cn5cc(-c6ccccc6)nn5)OC4=O)cc3F)CC2)cc(-c2ccc(F)cc2F)n1-c1cc(F)ccc1Br | > 16 |
| Cc1cccc(-c2cn(C[C@H]3CN(c4ccc(N5CCN(Cc6cc(-c7ccccc7C)n(-c7ccc(F)cc7)c6C)CC5)c(F)c4)C(=O)O3)nn2)c1 | > 16 |
| CC(=O)NC[C@H]1CN(c2ccc(N3CCN(Cc4cc(-c5ccc(F)cc5F)n(-c5cc(F)ccc5Br)c4C)CC3)c(F)c2)C(=O)O1 | 8 (≈ 11.2 µM) |
| Cc1ccc(-c2cc(CN3CCN(c4ccc(N5C[C@H](Cn6cc(-c7ccccn7)nn6)OC5=O)cc4F)CC3)c(C)n2-c2ccc(Cl)c(Cl)c2)cc1 | 4 (≈ 5.32 µM) |
| Cc1c(CN2CCN(c3ccc(N4C[C@H](Cn5cc(-c6ccccn6)nn5)OC4=O)cc3F)CC2)cc(-c2ccc(Cl)c(F)c2)n1-c1ccc(OC(F)(F)F)cc1 | 4 (≈ 4.97 µM) |
| Cc1c(CN2CCN(c3ccc(N4C[C@H](Cn5cc(-c6ccccn6)nn5)OC4=O)cc3F)CC2)cc(-c2ccc(F)cc2F)n1-c1ccc(F)cc1 | 8 (≈ 11.1 µM) |
| Cc1ccccc1-c1cc(CN2CCN(c3ccc(N4C[C@H](Cn5cc(-c6ccccn6)nn5)OC4=O)cc3F)CC2)c(C)n1-c1ccc(F)c(F)c1 | 4 (≈ 5.56 µM) |
| Cc1c(CN2CCN(c3ccc(N4C[C@H](Cn5cc(-c6cncn6C)nn5)OC4=O)cc3F)CC2)cc(-c2ccc(C(C)C)cc2)n1-c1ccc(F)cc1F | 8 (≈ 10.7 µM) |
| Cc1c(CN2CCN(c3ccc(N4C[C@H](Cn5cc(-c6cncn6C)nn5)OC4=O)cc3F)CC2)cc(-c2ccc(F)cc2F)n1-c1ccc(F)cc1 | 8 (≈ 11 µM) |
| Cc1ccccc1-c1cc(CN2CCN(c3ccc(N4C[C@H](Cn5cc(-c6cncn6C)nn5)OC4=O)cc3F)CC2)c(C)n1-c1ccc(F)c(F)c1 | 8 (≈ 11.1 µM) |
| CC(=O)NC[C@H]1CN(c2ccc(N3CCOCC3)c(F)c2)C(=O)O1 [LINEZOLID] | 2 (≈ 5.93 µM) |
| CO[C@H]1/C=C/O[C@@]2(C)Oc3c(C)c(O)c4c(O)c(c(/C=N/N5CCN(C)CC5)c(O)c4c3C2=O)NC(=O)/C(C)=C\C=C\[C@H](C)[C@H](O)[C@@H](C)[C@@H](O)[C@@H](C)[C@H](OC(C)=O)[C@@H]1C [RIFAMPIN] | > 128 |
